# From ChEMBL document CHEMBL1765065, “Pro-soft Val-boroPro: a strategy for enhancing in vivo performance of boronic acid inhibitors of serine proteases” (J Med Chem, 2011)
# Calls of active or inactive are those of the source. No cut-off for these calls is given here. Starred links: 1 amine or outer side, 2 acyl side, 3 side chain; linkers in the order of their positions; H or OH if unused. Residues, ends and D or L forms follow the SMILES beside them. *: point of attachment. Suc = O=C(CCC(=O)[*:2])[*:1]; boroPro = OB(O)[C@@H]1CCCN1*
# Assays:
# [1] = Chemical stability of the compound assessed as half life at physiological pH; type: physicochemical
# [2] = biological target: T1, Dipeptidyl peptidase 4 (Homo sapiens, UniProt P27487); experiment: Inhibition of DDP4 at pH 2 preincubated for 10 mins
# Target sequence in this assay (P27487 whole entry): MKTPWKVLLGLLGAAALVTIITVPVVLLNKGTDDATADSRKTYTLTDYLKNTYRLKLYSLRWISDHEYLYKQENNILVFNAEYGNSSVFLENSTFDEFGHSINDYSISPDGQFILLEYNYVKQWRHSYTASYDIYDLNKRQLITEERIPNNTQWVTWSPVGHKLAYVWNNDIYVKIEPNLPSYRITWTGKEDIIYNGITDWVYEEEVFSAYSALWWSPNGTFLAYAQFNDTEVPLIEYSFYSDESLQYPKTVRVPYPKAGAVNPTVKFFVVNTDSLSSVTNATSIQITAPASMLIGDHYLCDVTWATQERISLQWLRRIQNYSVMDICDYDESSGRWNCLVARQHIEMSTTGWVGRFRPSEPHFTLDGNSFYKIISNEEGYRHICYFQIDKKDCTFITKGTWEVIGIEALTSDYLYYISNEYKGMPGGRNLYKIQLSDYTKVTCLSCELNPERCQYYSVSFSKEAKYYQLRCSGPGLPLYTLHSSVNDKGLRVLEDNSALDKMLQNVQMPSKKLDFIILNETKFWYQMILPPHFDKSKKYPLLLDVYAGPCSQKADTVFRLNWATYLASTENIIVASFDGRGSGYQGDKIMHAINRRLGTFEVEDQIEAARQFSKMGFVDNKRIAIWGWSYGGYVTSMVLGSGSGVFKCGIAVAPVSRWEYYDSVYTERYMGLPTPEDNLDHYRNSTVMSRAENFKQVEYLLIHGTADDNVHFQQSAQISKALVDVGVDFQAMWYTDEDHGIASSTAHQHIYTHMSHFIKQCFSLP
# [3] = biological target: T1, Dipeptidyl peptidase 4; experiment: Inhibition of DDP4 at pH 7.4 preincubated for 10 mins
# Target sequence in this assay (P27487 whole entry): as above
# [4] = Effect on pro-drug activation assessed as Chg-Pro formation by mass spectrometry; type: physicochemical
# How it was run: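 Prodrug (10 mM stock) incubated with purified DPPIV (2 μM stock) or no enzyme in 0.1 M HEPES, 0.14 M NaCl, pH 8.0, for 10 min at 25 °C. Desalted on C18 and lyophilized. Chg-Pro detected by reverse-phase HPLC-MS scanning its m/z; Chg-Pro was the reference.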
# [5] = system: Mus musculus; experiment: DDP4-mediated pro-drug activation in ip dosed wild type C57BL/6 mouse assessed as pro-drug level in serum by LC/MS analysis; type: organism-based; conditions: in vivo
# How it was run: (§1)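 Wild-type C57BL/6 (CD26+/+) or DPPIV knockout (CD26-/-) mice, 3 per group, acclimated ≥1 week. Given 50 μg ip in PBS. Blood taken by cardiac puncture after 5 min and treated with 10% TCA. Supernatant intact prodrug quantified by reverse-phase HPLC-MS base peak chromatograms.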
# [6] = system: Mus musculus; experiment: DDP4-mediated pro-drug activation in ip dosed CD26 -/- mouse assessed as pro-drug level in serum by LC/MS analysis; type: organism-based; conditions: in vivo; how it was run: as §1
# [7] = system: Mus musculus; experiment: Antidiabetic activity in po dosed C57BL/KS01HSDLeprdb mouse assessed as decrease in serum glucose AUC level by oral glucose tolerance test; type: functional, organism-based
# How it was run: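 Diabetic male C57BL/KS01HSDLeprdb mice (nondiabetic C57BL/6NHHsd as comparison) acclimated 3 weeks and fasted 4 h. Given 0.0025, 0.01, 0.025 or 0.05 mg/kg free-inhibitor equivalent by oral gavage; vehicle H2O. Oral glucose 1 g/kg given 3 h post-dose. Glucometer blood glucose at predose, 15, 30, 60, 120 and 240 min (5 mice/group); AUC.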
# [8] = system: Mus musculus; experiment: Antidiabetic activity in C57BL/KS01HSDLeprdb mouse assessed as decrease in serum glucose AUC level at 0.5 mg/kg, po by oral glucose tolerance test; type: functional, organism-based; design: dose 0.5 mg/kg
# [9] = system: Rattus norvegicus; experiment: (§2) Toxicity in po dosed Fisher rat assessed as mortality measured up to 24 hrs; type: organism-based; conditions: in vivo, 24 h
# [10] = as §2; type: organism-based; conditions: Fisher, in vivo
# [11] = biological target: T1, Dipeptidyl peptidase 4; experiment: Inhibition of DDP4 at pH 7.4 preincubated with alpha-chymotrypsin up to 8 hrs
# How it was run: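 Prodrug preincubated with 0.1 mM α-chymotrypsin for 0, 0.5, 1, 2, 4, 6 or 24 h before purified DPPIV was added. The DPPIV assay then followed: 0.3 mM H-Ala-Pro-pNA, A410, HEPES/NaCl buffer.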
# Target sequence in this assay (P27487 whole entry): as above
# [12] = biological target: T1, Dipeptidyl peptidase 4; experiment: Inhibition of DDP4
# How it was run: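 Purified DPPIV (~1 nM) in 0.1 M HEPES, 0.14 M NaCl, pH 7.4 or 8.0, at 25 or 37 °C. Inhibitor (10^-5 to 10^-11 M) preincubated 10 min with enzyme before 0.3 mM H-Ala-Pro-pNA; A410 read. Stocks made in HCl pH 2.0 or buffer pH 7.4/8.0 and diluted just before use.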
# Target sequence in this assay (P27487 whole entry, looked up): as the sequence (P27487 whole entry) above
# [13] = Inhibition of alpha-chymotrypsin
smiles,measurement,setting,value
CC(=O)N[C@H](C(=O)N1CCC[C@H]1B(O)O)C(C)C,half-life,[1],30 min
CC(C)[C@H](NC(=O)[C@@H]1CCCN1C(=O)[C@@H](N)C1CCCCC1)C(=O)N1CCC[C@H]1B(O)O,IC50,[2],20 nM
same,IC50,[3],19 nM
same,Activity,[4],Not Active
same,Activity,[5],Not Active
same,Activity,[6],Active
same,Activity,[7],Dose-dependent effect
same,Activity,[8],Active
same,Activity,[9],Non-toxic
C[C@H](NC(=O)[C@@H]1CCCN1C(=O)[C@@H](N)Cc1ccccc1)C(=O)N1CCC[C@H]1B(O)O,IC50,[2],8.3 nM
same,IC50,[3],7 nM
CC(C)[C@H](N)C(=O)N1CCC[C@H]1B(O)O [TALABOSTAT],Activity,[7],Dose-dependent effect
same,Activity,[8],inactive
same,LD50 at 24 h,[10],0.5 mg/kg
C[C@H](NC(=O)CCC(=O)O)C(=O)N[C@@H](C)C(=O)N1CCC[C@H]1C(=O)N[C@@H](Cc1ccccc1)C(=O)N[C@@H](C)C(=O)N1CCC[C@H]1B(O)O (Suc-AAPFA-boroPro),IC50,[11],0.7 nM
same,inhibition,[12],inactive
same,inhibition,[13],inactive
